Experiment [1] has as its target T1, Kappa-type opioid receptor (Cavia porcellus, UniProt P41144). Briefly: In vitro radioligand binding assay, for inhibition of [3H]U-69593 binding to Opioid receptor kappa 1, in guinea pig brain membranes, at highest concentration of 8000 nM tested. The experiment is classed as cell membranes. The procedure, abridged: (§1)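 Guinea pig brain membranes were homogenised in ice-cold 10 mM Tris-HCl pH 7.0, centrifuged twice at 30000g, and resuspended in 50 mM Tris-HCl pH 7.4. [3H]U69,593 (2 nM) was incubated 2 h at 25 °C with protease inhibitor cocktail and 1 µg/mL captopril. Nonspecific binding was defined with 1 µM U69,593. Ten drug concentrations were run twice. Ki = IC50/(1+[L]/Kd).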

In experiment [2] the target is Mu-type opioid receptor (Cavia porcellus, UniProt P97266). Briefly: Agonist activity using strips of guinea pig ileum longitudinal muscle myenteric plexus. The experiment is classed as functional, tissue-based. The method in brief: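 Longitudinal muscle–myenteric plexus strips from male Hartley guinea pigs (250–500 g) at 1 g tension in Krebs bicarbonate, 37 °C, 95% O2/5% CO2. Transmural stimulation at 0.1 Hz, 0.4 ms pulses, supramaximal voltage. Cumulative agonist doses; % inhibition of contraction height. IC50 by nonlinear least squares.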

The nature of experiment [3]: IC50 ratio of mu to delta receptor.
Experiment [4] addresses T2, Mu-type opioid receptor (Rattus norvegicus, UniProt P33535). Briefly: In vitro radioligand binding assay, for inhibition of [3H]DAMGO (Tyr-D-Ala-Gly-(Me)-Phe-Gly-ol) binding to Opioid receptor mu 1 in rat brain membranes at highest concentration of 6300 nM tested. The experiment is classed as cell membranes. The method in brief: (§2)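 Rat brain membranes prepared daily: homogenised in ice-cold 10 mM Tris-HCl pH 7.0, centrifuged twice at 30000g for 10 min, resuspended in 50 mM Tris-HCl pH 7.4. Incubation 2 h at 25 °C in 50 mM Tris-HCl pH 7.4 with protease inhibitor cocktail. Nonspecific binding was defined with 20 µM levallorphan. Ten drug concentrations were run twice. Ki = IC50/(1+[L]/Kd).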

Experiment [5] can be described thus: Ki ratio of mu to delta receptor.
The target in experiment [6] is Delta-type opioid receptor (Mus musculus, UniProt P32300). As to the kind of experiment: Agonist activity using electrically induced smooth muscle contraction of mouse vas deferens. The experiment is classed as functional.
Experiment [7] has as its target T3, Delta-type opioid receptor (Rattus norvegicus, UniProt P33533). As to the kind of experiment: In vitro binding affinity to Opioid receptor delta 1 in rat brain membranes by [3H]DADLE (Tyr-D-Ala-Gly-Phe-D-Leu) displacement. Format: cell membranes. The method in brief: (§3)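 [3H]DADLE (2 nM) was bound to daily-prepared rat brain membranes for 2 h at 25 °C in 50 mM Tris-HCl pH 7.4 with 100 mM choline chloride, 3 mM MnCl2, DAMGO to block mu sites, and protease inhibitor cocktail. Nonspecific binding was defined with 20 µM levallorphan. Ten drug concentrations were run twice. Ki from IC50 by Cheng–Prusoff.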

Experiment [8] concerns the target T1, Kappa-type opioid receptor. As to the kind of experiment: In vitro radioligand binding assay, for inhibition of [3H]U-69593 binding to Opioid receptor kappa 1, in guinea pig brain membranes. Format: cell membranes. The procedure, abridged: as §1
Experiment [9] has as its target T2, Mu-type opioid receptor. Briefly: In vitro radioligand binding assay, for inhibition of [3H]DAMGO (Tyr-D-Ala-Gly-(Me)-Phe-Gly-ol) binding to Opioid receptor mu 1 in rat brain membranes. Format: cell membranes. The method in brief: as §2
In experiment [10] the target is T2, Mu-type opioid receptor. Briefly: In vitro radioligand binding assay, for inhibition of [3H]DAMGO (Tyr-D-Ala-Gly-(Me)-Phe-Gly-ol) binding to Opioid receptor mu 1 in rat brain membranes at highest concentration of 6800 nM tested. The experiment is classed as cell membranes. The method in brief:
as §2

In experiment [11] the target is T1, Kappa-type opioid receptor. As to the kind of experiment: In vitro radioligand binding assay, for inhibition of [3H]U-69593 binding to Opioid receptor kappa 1, in guinea pig brain membranes, at highest concentration of 7000 nM tested. The experiment is classed as cell membranes. The method in brief: as §1
Experiment [12] has as its target T3, Delta-type opioid receptor. Briefly: In vitro radioligand binding assay, for inhibition of [3H]DADLE (Tyr-D-Ala-Gly-Phe-D-Leu) binding to Opioid receptor delta 1, in rat brain membranes at highest concentration of 1700 nM tested. The experiment is classed as cell membranes. The method in brief:
as §3

Experiment [13] concerns the target T2, Mu-type opioid receptor. As to the kind of experiment: In vitro radioligand binding assay, for inhibition of [3H]DAMGO (Tyr-D-Ala-Gly-(Me)-Phe-Gly-ol) binding to Opioid receptor mu 1 in rat brain membranes at highest concentration of 5600 nM tested. Format: cell membranes. The method in brief: as §2
Experiment [14] concerns the target T2, Mu-type opioid receptor. Briefly: In vitro radioligand binding assay, for inhibition of [3H]-DAMGO (Tyr-D-Ala-Gly-(Me)-Phe-Gly-ol) binding to Opioid receptor mu 1 in rat brain membranes at highest concentration of 6600 nM tested. The experiment is classed as cell membranes. The procedure, abridged:
as §2

As a reminder, the Ki is the equilibrium dissociation constant of an inhibitor or competing ligand from its target. A lower Ki goes with tighter binding. What is called IC50 is the concentration at which inhibition is half-maximal. Higher therefore signals a need for much substance.

Chain of Delta-type opioid receptor (Mus musculus, UniProt P32300) (P32300 whole entry): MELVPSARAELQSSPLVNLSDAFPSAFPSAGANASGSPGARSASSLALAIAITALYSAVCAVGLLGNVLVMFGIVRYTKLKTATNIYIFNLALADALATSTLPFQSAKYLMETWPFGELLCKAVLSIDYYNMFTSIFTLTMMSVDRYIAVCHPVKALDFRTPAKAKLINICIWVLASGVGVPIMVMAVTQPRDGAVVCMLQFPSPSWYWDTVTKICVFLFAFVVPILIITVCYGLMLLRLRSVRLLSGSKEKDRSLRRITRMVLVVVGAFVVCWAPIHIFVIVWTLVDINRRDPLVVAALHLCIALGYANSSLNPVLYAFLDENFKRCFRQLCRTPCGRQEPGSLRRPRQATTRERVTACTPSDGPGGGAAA
T1 sequence (P41144 whole entry): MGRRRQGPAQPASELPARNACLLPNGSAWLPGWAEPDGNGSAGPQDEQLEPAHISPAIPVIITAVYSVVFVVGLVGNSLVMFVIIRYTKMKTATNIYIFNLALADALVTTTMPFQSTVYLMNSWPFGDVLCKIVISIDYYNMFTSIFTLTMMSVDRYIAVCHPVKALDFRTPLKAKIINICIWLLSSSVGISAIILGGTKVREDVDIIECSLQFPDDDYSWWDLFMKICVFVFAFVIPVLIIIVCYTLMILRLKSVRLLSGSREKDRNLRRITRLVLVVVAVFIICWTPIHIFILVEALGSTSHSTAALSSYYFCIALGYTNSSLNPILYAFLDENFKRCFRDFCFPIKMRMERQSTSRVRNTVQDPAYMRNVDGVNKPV
T3 sequence (P33533 whole entry): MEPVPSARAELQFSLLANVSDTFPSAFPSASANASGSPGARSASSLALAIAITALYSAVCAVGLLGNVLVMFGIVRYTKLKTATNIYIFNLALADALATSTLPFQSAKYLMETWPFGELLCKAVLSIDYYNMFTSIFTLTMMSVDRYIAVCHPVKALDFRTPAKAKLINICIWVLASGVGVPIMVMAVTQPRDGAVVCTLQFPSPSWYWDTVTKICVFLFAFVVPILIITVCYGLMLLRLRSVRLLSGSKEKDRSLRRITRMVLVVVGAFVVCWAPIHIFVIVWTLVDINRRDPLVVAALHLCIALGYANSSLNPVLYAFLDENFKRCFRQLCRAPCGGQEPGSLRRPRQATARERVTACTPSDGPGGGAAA
Chain of Mu-type opioid receptor (Cavia porcellus, UniProt P97266) (P97266 whole entry): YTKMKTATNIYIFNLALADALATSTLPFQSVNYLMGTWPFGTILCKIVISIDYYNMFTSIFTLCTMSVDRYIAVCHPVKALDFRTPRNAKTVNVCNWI
T2 sequence (P33535 whole entry): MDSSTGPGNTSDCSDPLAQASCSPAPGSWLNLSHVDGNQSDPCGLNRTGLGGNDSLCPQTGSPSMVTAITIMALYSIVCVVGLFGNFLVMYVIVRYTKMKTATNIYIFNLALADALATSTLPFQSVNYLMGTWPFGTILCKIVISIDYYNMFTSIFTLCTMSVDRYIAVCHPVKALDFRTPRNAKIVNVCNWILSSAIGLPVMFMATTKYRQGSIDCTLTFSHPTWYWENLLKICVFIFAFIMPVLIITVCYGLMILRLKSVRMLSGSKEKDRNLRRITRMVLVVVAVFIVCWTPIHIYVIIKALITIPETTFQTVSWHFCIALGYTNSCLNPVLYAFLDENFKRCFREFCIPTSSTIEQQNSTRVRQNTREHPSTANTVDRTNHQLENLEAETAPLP

On to `CCN(CC)C(=O)c1ccc(C(=C2CCNCC2)c2cccc(OC)c2)cc1`, for which the Ki in experiment [1] was found to be 10 µM; in [4], 10 µM; in [7], 0.005 µM. In addition, the IC50 was 27.7 µM in experiment [2] and 0.125 µM in experiment [6]. Also, the Ratio in experiment [3] worked out at 220. The Ki ratio in experiment [5] is > 1200.
Consider `CCN(CC)C(=O)c1ccc(C(c2cccc(OC)c2)C2CCN(C)CC2)cc1` (stereo not drawn), for which the inhibition constant (Ki) stood at 10 µM in [1], 10 µM in experiment [4] and 0.328 µM in experiment [7]. Moreover, in [5], the Ki ratio was > 15.
For `CCN(CC)C(=O)c1ccc(C(=C2CCN(Cc3ccccc3)CC2)c2cccc(OC)c2)cc1`, the Ki in experiment [8] worked out at 7.65 µM; in experiment [4], 10 µM; in experiment [7], 0.012 µM. Besides, the Ki ratio in [5] is > 500.
With `C=CCN1C[C@H](C)N([C@@H](c2ccccc2)c2ccc(C(=O)N(CC)CC)cc2)C[C@H]1C`, the Ki was determined as 3 µM in experiment [8], 3 µM in experiment [9] and 0.0005 µM in experiment [7]. The Ratio in experiment [3] was determined as 813. In experiment [5], the Ki ratio was > 3600.
As to `CCN(CC)C(=O)c1ccc(C(c2cccc(OC)c2)N(C)CCN(C)C)cc1` (stereo not drawn), the inhibition constant (Ki) in experiment [1] amounted to 10 µM; in experiment [10], 10 µM; in [7] it was 0.248 µM. Further, the Ki ratio in [5] is > 20.
On to `CCN(CC)C(=O)c1ccc(C(c2ccccc2)N2CCN(Cc3ccccc3)CC2)cc1` (stereo not drawn), for which the figures for the IC50 in experiment [2] and in experiment [6] were 9.85 µM and 0.0257 µM, respectively. The results for the Ki in [11], in experiment [10] and in experiment [7] were 2 µM, 10 µM and 0.00148 µM, respectively. Further, the Ratio in [3] is 382. In addition, in [5], the Ki ratio is > 4500.
As for `CCN(CC)C(=O)c1ccc(C(c2ccccc2)N2CCNCC2)cc1` (stereo not drawn), the Ki ratio in experiment [5] was > 1400. The values for the inhibitory constant (Ki) in [10] and in experiment [7] were 10 µM and 0.00485 µM, respectively.
As for `CCN(CC)C(=O)c1ccc(C(c2ccccc2)N2CCCCC2)cc1` (stereo not drawn), the Ki in experiment [12] is 3 µM; in [11], 10 µM; in experiment [10], 10 µM. Further, the Ki ratio in [5] was > 4.
For the compound `CCCN1CCN(C(c2ccccc2)c2ccc(C(=O)N(CC)CC)cc2)CC1` (stereo not drawn), the Ki in experiment [11] came to 10 µM; in experiment [10] it was 10 µM; in experiment [7] it was 0.0442 µM. Also, in experiment [5], the Ki ratio was > 150.
`C=CCN1CCC(C(c2ccc(C(=O)N(CC)CC)cc2)c2cccc(OC)c2)CC1` (stereo not drawn): the Ki in [1] amounted to 10 µM; in experiment [4], 10 µM; in experiment [7], 0.027 µM. The Ki ratio in experiment [5] is > 200.
On to `CCN(CC)C(=O)c1ccc(C(NCCN(C)C)c2cccc(OC)c2)cc1` (stereo not drawn), for which the Ki in experiment [1] turned out to be 10 µM; in experiment [10] it was 10 µM; in [7] it was 0.622 µM. The Ki ratio in experiment [5] is > 10.
For `C=CCN1C[C@H](C)N([C@H](c2ccc(C(=O)N(CC)CC)cc2)c2cccc(OC)c2)C[C@H]1C` [SNC-80], the inhibitory constant (Ki) in experiment [8] is 11.7 µM; in experiment [9], 3.97 µM.
As to `CCN(CC)C(=O)c1ccc(C(c2ccccc2)N2CCOCC2)cc1` (stereo not drawn), the Ki in experiment [12] stood at 3 µM; in [11] it was 10 µM; in [10], 10 µM. Also, the Ki ratio in experiment [5] was > 4.
As for `C=CCN1CCN(C(c2ccc(C(=O)N(CC)CC)cc2)c2cccc(OC)c2)CC1` (stereo not drawn), the figures for the Ki in [8], in experiment [9] and in [7] were 10 µM, 10 µM and 0.027 µM, respectively. In addition, the IC50 in experiment [2] is 20.3 µM; in experiment [6], 0.0331 µM. The Ratio in [3] stood at 610. Moreover, the Ki ratio in experiment [5] was > 230.
With `CCN(CC)C(=O)c1ccc(C(OCCN(C)C)c2cccc(OC)c2)cc1` (stereo not drawn), the inhibitory constant (Ki) is 10 µM in [1], 10 µM in experiment [10] and 0.258 µM in experiment [7]. Also, the Ki ratio in [5] is > 20.
In the case of `CCN(CC)C(=O)c1ccc(C(c2ccccc2)N2CCN(C)CC2)cc1` (stereo not drawn), the inhibition constant (Ki) in [11] came out at 10 µM; in experiment [7], 0.0432 µM; in experiment [13] it was 10 µM. Also, the Ki ratio in [5] is > 130.
For the compound `CCN(CC)C(=O)c1ccc(C(c2cccc(OC)c2)C2CCNCC2)cc1` (stereo not drawn), the Ki was 10 µM in experiment [1], 10 µM in [4] and 0.02 µM in experiment [7]. Further, the Ki ratio in experiment [5] is > 300.
In the case of `C=CCN1CCN(C(c2ccccc2)c2ccc(C(=O)N(CC)CC)cc2)CC1` (stereo not drawn), the Ki in experiment [14] is 10 µM; in experiment [7], 0.0105 µM. Besides, in experiment [5], the Ki ratio was > 600.

The record behind these values is ChEMBL document CHEMBL1132188, “Probes for narcotic receptor mediated phenomena. 26. Synthesis and biological evaluation of diarylmethylpiperazines and diarylmethylpiperidines as novel, nonpeptidic delta opioid receptor ligands” (J Med Chem, 1999).
